Experimental data from different studies.
Compare with care: the assays were run in different laboratories.
Read-out: cell growth or viability

| Structure (SMILES) | cell line | technique | time | IC50 |
| --- | --- | --- | --- | --- |
| O=[N+]([O-])c1cc(Br)c(O)c(C=NNc2ccccc2)c1 | HEK-293T | MTT | 24 h | 23 µM |
| COc1ccc(NC(=O)Nc2ccc(-c3cn(Cc4ccc(Cl)cc4)nn3)cc2)cc1 | Huh-7 | CCK-8 | 72 h | > 50 µM |
| COc1cccc2c1C(=O)c1c(O)c3c(c(O)c1C2=O)C[C@@](O)(C(=O)CO)C[C@@H]3O[C@H]1C[C@H](N)[C@H](O)[C@H](C)O1 | HEK-293T | MTT | 24 h | 1.39 µM |
| C=CCn1c(=O)c2cnc(Nc3ccc(N4CCN(C)CC4)cc3)nc2n1-c1ccc2c(n1)[C@@](O)(CC)CC2 | KURAMOCHI | ATP luminescence | 72 h | 1.52 µM |
| Cc1nnc(-c2nn(Cc3ccc(Cl)cc3Cl)c3ccccc23)o1 | HepG2 | – | 48 h | 41.5 µM |
| O=C(Nc1ccc(Cl)cc1)Nc1cccc(-c2cn(Cc3cccc(Br)c3)nn2)c1 | Huh-7 | CCK-8 | 72 h | 32.3 µM |
| COc1cccc2c1C(=O)c1c(O)c3c(c(O)c1C2=O)C[C@@](O)(C(=O)CO)C[C@@H]3O[C@H]1C[C@H](N)[C@H](O)[C@H](C)O1 | Ramos | – | 96 h | 0.0117 µM |
| Cc1cnc(CNC(=O)c2c(=O)c3ccc(N4CCCN(C)CC4)nc3n3c2sc2ccccc23)cn1 | THLE3 | imaging | 72 h | 2.49 µM |
| O=[N+]([O-])c1cc(I)c(O)c(C=NNc2ccc(C(F)(F)F)cc2)c1 | HEK-293T | MTT | 24 h | 8.11 µM |
| COc1ccc(NC(=O)Nc2cccc(-c3cn(Cc4ccc(Br)cc4)nn3)c2)cc1 | Huh-7 | CCK-8 | 72 h | 15.9 µM |
| COC(=O)c1ccc2c(c1)NC(=O)/C2=C(\Nc1ccc(N(C)C(=O)CN2CCN(C)CC2)cc1)c1ccccc1 | HEK-293T | MTT | 24 h | 0.8 µM |
| COc1ccc(NC(=O)Nc2cccc(-c3cn(Cc4cccc(Cl)c4)nn3)c2)cc1 | Huh-7 | CCK-8 | 72 h | 13.5 µM |
| O=[N+]([O-])c1ccc(O)c(C=NNc2ccc(Cl)cc2)c1 | HEK-293T | MTT | 24 h | 11.4 µM |
| O=C(Nc1ccc(Cl)cc1)Nc1cccc(-c2cn(Cc3cccc(Cl)c3)nn2)c1 | Huh-7 | CCK-8 | 72 h | 15.1 µM |
| O=c1[nH]cc(F)c(=O)[nH]1 | Huh-7 | CCK-8 | 72 h | 17.2 µM |
| O=C(Nc1cccc(-c2cn(Cc3ccc(Cl)cc3)nn2)c1)Nc1ccccc1Br | Huh-7 | CCK-8 | 72 h | 13.5 µM |
| Cc1nc(Nc2ncc(C(=O)Nc3c(C)cccc3Cl)s2)cc(N2CC[C@H](O)C2)n1 | Ramos | ATP luminescence | 72 h | > 10 µM |
